From ChEMBL document CHEMBL3232844, “Synthesis and structure activity relationships of schweinfurthin indoles” (2014)

Legend:
Type in all cases: functional
NCI-H460 = assay: Cytotoxicity against human NCI-H460 cells; details: for CC50: read-out: pLC50 (the source's name) (converted); for TGI: read-out: pTGI (converted)
How it was run: (§1)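 Tested in a 60-cell-line human tumor panel screen; the read-out is growth inhibition, reported as GI50 for each cell line.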

HOP-92 = assay: Cytotoxicity against human HOP92 cells; details: for CC50: read-out: pLC50 (the source's name) (converted); for TGI: read-out: pTGI (converted); how it was run: as §1
SK-MEL-28 = assay: Cytotoxicity against human SK-MEL-28 cells; details: for CC50: read-out: pLC50 (the source's name) (converted); for TGI: read-out: pTGI (converted); how it was run: as §1
[1] = Cytotoxicity against human OVCAR3 cells; details: for GI50: OVCAR-3; for CC50: OVCAR-3, read-out: pLC50 (the source's name) (converted); for TGI: OVCAR-3, read-out: pTGI (converted); how it was run: as §1
[2] = Cytotoxicity against human OVCAR5 cells; details: for GI50: OVCAR-5; for CC50: OVCAR-5, read-out: pLC50 (the source's name) (converted); for TGI: OVCAR-5, read-out: pTGI (converted); how it was run: as §1
PC-3 = assay: Cytotoxicity against human PC3 cells; details: for TGI: read-out: pTGI (converted); how it was run: as §1
U-251 = assay: Cytotoxicity against human U251 cells; details: for CC50: read-out: pLC50 (the source's name) (converted); for TGI: read-out: pTGI (converted)
How it was run: (§2)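 Cell line run as part of the 60-cell-line screening panel; growth inhibition was reported as a GI50 for each line.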

SK-MEL-5 = assay: Cytotoxicity against human SK-MEL-5 cells; details: for CC50: read-out: pLC50 (the source's name) (converted); for TGI: read-out: pTGI (converted); how it was run: as §1
NCI-H522 = assay: Cytotoxicity against human NCI-H522 cells; details: for CC50: read-out: pLC50 (the source's name) (converted); for TGI: read-out: pTGI (converted); how it was run: as §1
MOLT-4 = assay: Cytotoxicity against human MOLT4 cells; details: for CC50: read-out: pLC50 (the source's name) (converted); for TGI: read-out: pTGI (converted); how it was run: as §1
T47D = assay: Cytotoxicity against human T47D cells; details: for CC50: read-out: pLC50 (the source's name) (converted); for TGI: read-out: pTGI (converted); how it was run: as §2
[3] = Cytotoxicity against human EKVX cells; details: for CC50: read-out: pLC50 (the source's name) (converted); for TGI: read-out: pTGI (converted); how it was run: as §1
SW-620 = assay: Cytotoxicity against human SW620 cells; details: for CC50: read-out: pLC50 (the source's name) (converted); for TGI: read-out: pTGI (converted); how it was run: as §2
MCF7 = assay: Cytotoxicity against human MCF7 cells; details: for TGI: read-out: pTGI (converted); how it was run: as §1
Malme-3M = assay: Cytotoxicity against human MALME-3M cells; details: for CC50: read-out: pLC50 (the source's name) (converted); for TGI: read-out: pTGI (converted); how it was run: as §1
RPMI-8226 = assay: Cytotoxicity against human RPMI8226 cells; details: for CC50: read-out: pLC50 (the source's name) (converted); for TGI: read-out: pTGI (converted); how it was run: as §1
[4] = Cytotoxicity against human Hs578T cells; details: Hs-578T; for TGI: read-out: pTGI (converted); how it was run: as §1

## COc1cc(/C=C/c2cc(OC)c3c(C/C=C(\C)CCC=C(C)C)c[nH]c3c2)cc2c1O[C@]1(C)CC[C@@H](O)C(C)(C)[C@H]1C2
NCI-H460
  GI50: 1.17 µM
  CC50: 43.7 µM
  TGI: 9.12 µM
HOP-92
  GI50: 0.302 µM
  CC50: > 100 µM
  TGI: 16.6 µM
SK-MEL-28
  GI50: 1.05 µM
  CC50: 8.32 µM
  TGI: 2.95 µM
[1]
  GI50: 5.5 µM
  CC50: 47.9 µM
  TGI: 20 µM
[2]
  GI50: 1.02 µM
  CC50: 49 µM
  TGI: 14.5 µM
PC-3
  GI50: 0.447 µM
  LC50: > 100 µM
  TGI: 17.8 µM
U-251
  GI50: 0.759 µM
  CC50: 39.8 µM
  TGI: 12.9 µM
SK-MEL-5
  GI50: 0.525 µM
  CC50: 4.37 µM
  TGI: 1.86 µM
NCI-H522
  GI50: 1.55 µM
  CC50: 8.51 µM
  TGI: 3.63 µM
MOLT-4
  GI50: 0.251 µM
  CC50: > 100 µM
  TGI: 0.851 µM
T47D
  GI50: 7.24 µM
  CC50: > 100 µM
  TGI: 34.7 µM
[3]
  GI50: 1.82 µM
  CC50: > 100 µM
  TGI: > 100 µM
SW-620
  GI50: 1.17 µM
  CC50: 5.89 µM
  TGI: 2.63 µM
MCF7
  GI50: 1.02 µM
  LC50: 12.6 µM
  TGI: 3.39 µM
Malme-3M
  GI50: 1.82 µM
  CC50: 77.6 µM
  TGI: 19.5 µM
RPMI-8226
  GI50: 0.126 µM
  CC50: > 100 µM
  TGI: 0.617 µM
[4]
  GI50: 0.219 µM
  LC50: > 100 µM
  TGI: 1.66 µM

## COc1cc(/C=C/c2cc(O)c3c(c2)C[C@@H]2C(C)(C)[C@H](O)CC[C@@]2(C)O3)cc2[nH]cc(CC=C(C)C)c12
NCI-H460
  GI50: 0.209 µM
  CC50: 66.1 µM
  TGI: 26.9 µM
HOP-92
  GI50: 1.15 µM
  CC50: 81.3 µM
  TGI: 22.9 µM
SK-MEL-28
  GI50: 0.676 µM
  CC50: 46.8 µM
  TGI: 10.7 µM
[1]
  GI50: 8.71 µM
  CC50: 63.1 µM
  TGI: 36.3 µM
[2]
  GI50: 5.37 µM
  CC50: 60.3 µM
  TGI: 30.2 µM
PC-3
  GI50: 1.32 µM
  LC50: > 100 µM
  TGI: 43.7 µM
U-251
  GI50: 0.01 µM
  CC50: 60.3 µM
  TGI: 32.4 µM
SK-MEL-5
  GI50: 1.23 µM
  CC50: 7.08 µM
  TGI: 2.14 µM
NCI-H522
  GI50: 1.66 µM
  CC50: 20.9 µM
  TGI: 7.24 µM
MOLT-4
  GI50: 0.105 µM
  CC50: > 100 µM
  TGI: 2.57 µM
T47D
  GI50: 8.13 µM
  CC50: > 100 µM
  TGI: 39.8 µM
[3]
  GI50: 3.89 µM
  CC50: 81.3 µM
  TGI: 39.8 µM
SW-620
  GI50: 0.302 µM
  CC50: 21.4 µM
  TGI: 4.27 µM
MCF7
  GI50: 0.537 µM
  LC50: 55 µM
  TGI: 12.3 µM
Malme-3M
  GI50: 5.37 µM
  CC50: > 100 µM
  TGI: 31.6 µM
RPMI-8226
  GI50: 0.0112 µM
  CC50: > 100 µM
  TGI: 0.417 µM
[4]
  GI50: 0.01 µM
  LC50: > 100 µM
  TGI: 0.977 µM

## COc1cc(/C=C/c2cc(O)c3cc[nH]c3c2)cc2c1O[C@]1(C)CC[C@@H](O)C(C)(C)[C@H]1C2
NCI-H460
  GI50: 0.871 µM
  CC50: 5.37 µM
  TGI: 2.29 µM
HOP-92
  GI50: 1.23 µM
  CC50: > 100 µM
  TGI: 19.1 µM
SK-MEL-28
  GI50: 1.48 µM
  CC50: > 100 µM
  TGI: > 100 µM
[1]
  GI50: 1.82 µM
  CC50: > 100 µM
  TGI: 10.5 µM
[2]
  GI50: 7.41 µM
  CC50: > 100 µM
  TGI: 41.7 µM
PC-3
  GI50: 0.631 µM
  LC50: > 100 µM
  TGI: 38 µM
U-251
  GI50: 0.479 µM
  CC50: > 100 µM
  TGI: 13.8 µM
SK-MEL-5
  GI50: 0.195 µM
  CC50: 1.12 µM
  TGI: 0.457 µM
NCI-H522
  GI50: 1.29 µM
  CC50: 41.7 µM
  TGI: 8.32 µM
MOLT-4
  GI50: 0.309 µM
  CC50: 75.9 µM
  TGI: 1.78 µM
T47D
  GI50: 5.01 µM
  CC50: 83.2 µM
  TGI: 22.4 µM
[3]
  GI50: 3.47 µM
  CC50: 91.2 µM
  TGI: 27.5 µM
SW-620
  GI50: 1.26 µM
  CC50: 8.13 µM
  TGI: 3.16 µM
MCF7
  GI50: 1.29 µM
  LC50: 51.3 µM
  TGI: 20.4 µM
Malme-3M
  GI50: 1.74 µM
  CC50: 52.5 µM
  TGI: 10.7 µM
RPMI-8226
  GI50: 0.316 µM
  CC50: > 100 µM
  TGI: 2.51 µM
[4]
  GI50: 0.251 µM
  LC50: > 100 µM
  TGI: 0.871 µM

## COc1cc(/C=C/c2cc(O)c3cc(CC=C(C)C)[nH]c3c2)cc2c1O[C@]1(C)CC[C@@H](O)C(C)(C)[C@H]1C2
NCI-H460
  GI50: 3.31 µM
  CC50: > 100 µM
  TGI: > 100 µM
HOP-92
  GI50: 1.38 µM
  CC50: > 100 µM
  TGI: 42.7 µM
SK-MEL-28
  GI50: 4.68 µM
  CC50: 91.2 µM
  TGI: 50.1 µM
[1]
  GI50: 43.7 µM
  CC50: > 100 µM
  TGI: > 100 µM
[2]
  GI50: 25.7 µM
  CC50: > 100 µM
  TGI: > 100 µM
PC-3
  GI50: 1.02 µM
  LC50: > 100 µM
  TGI: > 100 µM
U-251
  GI50: 0.603 µM
  CC50: > 100 µM
  TGI: > 100 µM
SK-MEL-5
  GI50: 1.41 µM
  CC50: 7.24 µM
  TGI: 3.16 µM
NCI-H522
  GI50: 4.9 µM
  CC50: > 100 µM
  TGI: 43.7 µM
MOLT-4
  GI50: 0.813 µM
  CC50: > 100 µM
  TGI: > 100 µM
T47D
  GI50: 29.5 µM
  CC50: > 100 µM
  TGI: > 100 µM
[3]
  GI50: 4.79 µM
  CC50: > 100 µM
  TGI: > 100 µM
SW-620
  GI50: 2.04 µM
  CC50: 39.8 µM
  TGI: 8.32 µM
MCF7
  GI50: 2.45 µM
  LC50: > 100 µM
  TGI: 50.1 µM
Malme-3M
  GI50: 4.9 µM
  CC50: > 100 µM
  TGI: > 100 µM
RPMI-8226
  GI50: 0.282 µM
  CC50: > 100 µM
  TGI: 32.4 µM
[4]
  GI50: 0.309 µM
  LC50: > 100 µM
  TGI: > 100 µM

## COc1cc(/C=C/c2cc(OC)c3c(CC=C(C)C)c[nH]c3c2)cc2c1O[C@]1(C)CC[C@@H](O)C(C)(C)[C@H]1C2
NCI-H460
  GI50: 0.372 µM
  CC50: 17 µM
  TGI: 2.19 µM
HOP-92
  GI50: 0.178 µM
  CC50: 93.3 µM
  TGI: 5.62 µM
SK-MEL-28
  GI50: 0.347 µM
  CC50: 15.8 µM
  TGI: 2.24 µM
[1]
  GI50: 2.82 µM
  CC50: 38 µM
  TGI: 12 µM
[2]
  GI50: 1.55 µM
  CC50: 51.3 µM
  TGI: 7.24 µM
PC-3
  GI50: 0.24 µM
  LC50: > 100 µM
  TGI: 17.4 µM
U-251
  GI50: 0.0759 µM
  CC50: 12.9 µM
  TGI: 2.29 µM
SK-MEL-5
  GI50: 0.263 µM
  CC50: 1.48 µM
  TGI: 0.676 µM
NCI-H522
  GI50: 0.646 µM
  CC50: 5.25 µM
  TGI: 2 µM
MOLT-4
  GI50: 0.155 µM
  CC50: > 100 µM
  TGI: 0.661 µM
T47D
  GI50: 1.74 µM
  CC50: > 100 µM
  TGI: 17 µM
[3]
  GI50: 0.832 µM
  CC50: > 100 µM
  TGI: 6.61 µM
SW-620
  GI50: 0.288 µM
  CC50: 4.07 µM
  TGI: 1.12 µM
MCF7
  GI50: 0.398 µM
  LC50: 19.1 µM
  TGI: 3.72 µM
Malme-3M
  GI50: 2 µM
  CC50: 91.2 µM
  TGI: 8.71 µM
RPMI-8226
  GI50: 0.0776 µM
  TGI: 0.355 µM
[4]
  GI50: 0.0537 µM
  LC50: > 100 µM
  TGI: 0.692 µM
